We go through 55 molecules from ChEMBL document CHEMBL4257575, “Discovery of Novel Flavonoid Dimers To Reverse Multidrug Resistance Protein 1 (MRP1, ABCC1) Mediated Drug Resistance in Cancers Using a High Throughput Platform with "Click Chemistry"” (J Med Chem, 2018).

The structures appear in SMILES notation.

For the series, the target named is Multidrug resistance-associated protein 1 (Homo sapiens, UniProt P33527). Nature of the series: Inhibition of MRP1 in human 2008/MRP1 cells assessed as potentiation of doxorubicin-induced cytotoxicity by measuring cell survival at 2 uM after 5 days by MTS assay relative to control. It is filed as cell-based. To be noted: 120 h. The method, boiled down: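 2008/MRP1 cells (retroviral human MRP1 transfectant; RPMI 1640, 10% FBS) at 4,000 per well, with 100 nM doxorubicin plus crude, unpurified click products in DMSO: 2 µM in the primary screen, 1 µM in the secondary. Incubated 5 days at 37 °C. MTS/PMS added for 2 h at 37 °C, absorbance read at 490 nm. % survival is relative to wells without DOX or product. Run in triplicate, at least three experiments.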
Sequence of Multidrug resistance-associated protein 1 (P33527 whole entry): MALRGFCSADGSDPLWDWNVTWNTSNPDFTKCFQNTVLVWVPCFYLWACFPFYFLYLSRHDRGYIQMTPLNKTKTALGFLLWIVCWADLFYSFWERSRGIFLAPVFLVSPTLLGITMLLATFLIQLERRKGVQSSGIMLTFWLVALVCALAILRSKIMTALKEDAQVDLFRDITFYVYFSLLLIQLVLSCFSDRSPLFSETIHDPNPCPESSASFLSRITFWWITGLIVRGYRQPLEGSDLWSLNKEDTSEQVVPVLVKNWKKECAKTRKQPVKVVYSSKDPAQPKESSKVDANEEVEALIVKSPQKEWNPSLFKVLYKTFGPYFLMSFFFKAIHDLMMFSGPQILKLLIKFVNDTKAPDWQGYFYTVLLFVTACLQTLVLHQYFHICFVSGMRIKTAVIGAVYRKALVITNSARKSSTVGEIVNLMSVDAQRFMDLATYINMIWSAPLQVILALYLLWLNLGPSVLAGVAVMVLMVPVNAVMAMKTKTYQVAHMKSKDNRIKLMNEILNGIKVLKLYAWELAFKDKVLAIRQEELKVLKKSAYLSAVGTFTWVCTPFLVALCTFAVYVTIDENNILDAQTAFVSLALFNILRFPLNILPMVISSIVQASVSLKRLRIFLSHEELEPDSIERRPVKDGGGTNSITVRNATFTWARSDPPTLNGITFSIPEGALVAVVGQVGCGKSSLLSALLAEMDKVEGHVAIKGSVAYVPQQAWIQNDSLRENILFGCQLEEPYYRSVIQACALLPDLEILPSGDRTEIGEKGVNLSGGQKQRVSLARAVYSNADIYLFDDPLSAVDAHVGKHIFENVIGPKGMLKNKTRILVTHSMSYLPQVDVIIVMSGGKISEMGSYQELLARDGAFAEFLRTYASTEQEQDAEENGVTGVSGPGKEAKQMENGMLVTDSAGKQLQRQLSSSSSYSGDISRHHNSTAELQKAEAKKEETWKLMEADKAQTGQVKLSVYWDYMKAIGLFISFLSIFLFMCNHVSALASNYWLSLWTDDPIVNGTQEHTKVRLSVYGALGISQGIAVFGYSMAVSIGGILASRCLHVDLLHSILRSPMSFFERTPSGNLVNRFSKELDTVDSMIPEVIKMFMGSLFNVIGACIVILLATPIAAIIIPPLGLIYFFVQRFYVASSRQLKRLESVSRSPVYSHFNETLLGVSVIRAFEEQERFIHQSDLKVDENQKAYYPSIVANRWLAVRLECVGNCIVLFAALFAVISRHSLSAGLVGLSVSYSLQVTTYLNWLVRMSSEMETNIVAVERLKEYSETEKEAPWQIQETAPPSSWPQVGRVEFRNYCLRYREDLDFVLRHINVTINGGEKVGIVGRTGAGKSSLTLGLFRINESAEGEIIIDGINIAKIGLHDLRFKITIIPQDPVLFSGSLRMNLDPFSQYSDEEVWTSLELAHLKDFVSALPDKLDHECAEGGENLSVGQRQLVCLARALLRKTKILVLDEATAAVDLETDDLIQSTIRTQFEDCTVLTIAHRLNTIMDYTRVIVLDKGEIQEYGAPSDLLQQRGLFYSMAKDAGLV

As to `O=c1cc(-c2ccccc2)oc2cc(OCCn3cc(-c4ccc(-c5cn(CCOc6ccc7occ(-c8ccccc8)c(=O)c7c6)nn5)cc4)nn3)ccc12`, the Survival came to 87%.

Regarding `COc1cccc(COc2c(-c3ccc(OCCOCCn4cc(CCCCOc5ccc(/C=C/C(=O)c6cc(C)ccc6O)cc5)nn4)cc3)oc3ccccc3c2=O)c1`, the Survival is recorded as 75%.

On to `O=Cc1ccc(OCCCCc2cn(CCOCCOc3ccc(-c4cc(=O)c5ccccc5o4)cc3)nn2)cc1`, for which the Survival is on record as 75%.

Consider `O=C(/C=C/c1ccc(OCCCCc2cn(CCOCCOCCOc3ccc4c(=O)cc(-c5ccccc5)oc4c3)nn2)cc1)c1ccccc1O`, for which the Survival was found to be 72%.

For the molecule `COCOc1cc(OCc2ccccc2)c2c(=O)cc(-c3ccc(OCCCc4cn(CCOCCOCCOc5ccc6c(=O)cc(-c7ccccc7)oc6c5)nn4)cc3)oc2c1`, the Survival came to 76%.

On to `COc1cccc(COc2c(-c3ccc(OCCOCCn4cc(CCCOc5ccc6c(=O)cc(-c7ccccc7)oc6c5)nn4)cc3)oc3ccccc3c2=O)c1`, for which the Survival is recorded as 78%.

For `Cc1ccc2oc(-c3ccc(OCCOCCOCCn4cc(-c5cccc(-c6cn(CCOCCOCCOc7ccc(-c8cc(=O)c9cc(C)ccc9o8)cc7)nn6)c5)nn4)cc3)cc(=O)c2c1`, the Survival is 77%.

Turning to `O=c1cc(-c2ccc(OCCOCCOCCn3cc(CN(Cc4cn(CCOCCOCCOc5ccc(-c6cc(=O)c7ccccc7o6)cc5)nn4)Cc4cn(CCOCCOCCOc5ccc(-c6cc(=O)c7ccccc7o6)cc5)nn4)nn3)cc2)oc2ccccc12`, the Survival was found to be 77%.

With `[N-]=[N+]=NCCOCCOc1ccc(-c2cc(=O)c3cc(F)ccc3o2)cc1`, the Survival is listed as 90%.

In the case of `O=c1c(OCc2ccccc2)c(-c2ccc(OCCOCCOCCn3cc(CN(Cc4cn(CCOCCOCCOc5ccc(-c6oc7ccccc7c(=O)c6OCc6ccccc6)cc5)nn4)Cc4cn(CCOCCOCCOc5ccc(-c6oc7ccccc7c(=O)c6OCc6ccccc6)cc5)nn4)nn3)cc2)oc2ccccc12`, the Survival worked out at 81%.

On to `CCc1ccc(O)c(C(=O)/C=C/c2ccc(OCCCCc3cn(CCOc4cccc5c(=O)cc(-c6ccccc6)oc45)nn3)cc2)c1`, for which the Survival was determined as 86%.

Consider `O=c1[nH]c(-c2ccc(OCCCc3cn(CCOCCOCCOc4ccc(-c5oc6ccccc6c(=O)c5OCc5ccccc5)cc4)nn3)cc2)nc2ccccc12`, for which the Survival is 68%.

With `COc1cccc(COc2c(-c3ccc(OCCOCCn4cc(CCCCOc5ccc(/C=C/C(=O)c6ccc(C)cc6O)cc5)nn4)cc3)oc3ccccc3c2=O)c1`, the Survival is reported as 78%.

As for `O=c1cc(-c2ccc(OCCOCCOCCn3cc(-c4cccc(-c5cn(CCOCCOCCOc6ccc(-c7cc(=O)c8cc(F)ccc8o7)cc6)nn5)c4)nn3)cc2)oc2ccc(F)cc12`, the Survival is listed as 72%.

On to `O=C(/C=C/c1ccc(OCCCCc2cn(CCOCCOc3ccc(-c4oc5ccccc5c(=O)c4OCc4ccccc4)cc3)nn2)cc1)c1ccccc1O`, for which the Survival was 72%.

Consider `O=c1cc(-c2ccccc2)oc2cc(OCCOCCn3cc(CNc4ccccc4)nn3)ccc12`, for which the Survival is recorded as 88%.

Turning to `C#CCOCCOc1ccc2c(=O)cc(-c3ccccc3)oc2c1`, the Survival was found to be 98%.

Take `Cc1ccc2oc(-c3ccc(OCCCCc4cn(CCOCCOc5ccc(-c6oc7ccccc7c(=O)c6OCc6ccccc6)cc5)nn4)cc3)cc(=O)c2c1`: the Survival is given as 73%.

For `O=c1[nH]c(-c2ccc(OCCCc3cn(CCOc4cccc5c(=O)cc(-c6ccccc6)oc45)nn3)cc2)nc2ccccc12`, the Survival is listed as 67%.

Consider `O=c1cc(-c2ccc(OCCOCCn3cc(-c4cccc(-c5cn(CCOCCOc6ccc(-c7cc(=O)c8cc(F)ccc8o7)cc6)nn5)c4)nn3)cc2)oc2ccc(F)cc12`, for which the Survival was found to be 74%.

In the case of `CN(CCN(C)Cc1cn(CCOCCOc2cccc(-c3oc4ccccc4c(=O)c3OCc3ccccc3)c2)nn1)Cc1cn(CCOCCOc2cccc(-c3oc4ccccc4c(=O)c3OCc3ccccc3)c2)nn1`, the Survival turned out to be 83%.

As to `O=c1cc(-c2ccccc2)oc2cc(OCCOCCOCCn3cc(CNc4ccccc4)nn3)ccc12`, the Survival is 90%.

On to `COc1cccc(COc2c(-c3ccc(OCCCCc4cn(CCOCCOc5cccc(-c6oc7ccccc7c(=O)c6OCc6ccccc6)c5)nn4)cc3)oc3ccccc3c2=O)c1`, for which the Survival turned out to be 75%.

In the case of `O=c1cc(-c2ccc(OCCCc3cn(CCOCCOc4ccc(-c5cc(=O)c6cc(F)ccc6o5)cc4)nn3)cc2)oc2cc(F)ccc12`, the Survival amounted to 55%.

`Cc1ccc(O)c(C(=O)/C=C/c2ccc(OCCCCc3cn(CCOCCOc4ccc(-c5cc(=O)c6cc(F)ccc6o5)cc4)nn3)cc2)c1`: the Survival came to 82%.

Consider `Cc1ccc2oc(-c3ccc(OCCOCCOCCN=[N+]=[N-])cc3)cc(=O)c2c1`, for which the Survival is listed as 84%.

Regarding `O=c1cc(-c2ccccc2)oc2cc(OCCCc3cn(CCOCCOCCOc4ccc(-c5oc6ccccc6c(=O)c5OCc5ccccc5)cc4)nn3)ccc12`, the Survival is reported as 63%.

`O=c1cc(-c2ccccc2)oc2cc(OCCn3cc(CN(Cc4ccccc4)Cc4cn(CCOc5ccc6occ(-c7ccccc7)c(=O)c6c5)nn4)nn3)ccc12`: the Survival is 96%.

In the case of `O=c1c(OCc2ccccc2)c(-c2ccc(OCCOCCOCCn3cc(CNc4ccccc4)nn3)cc2)oc2ccccc12`, the Survival was found to be 87%.

Turning to `O=c1cc(-c2ccc(OCCOCCOCCn3cc(CN4CCN(Cc5cn(CCOCCOCCOc6ccc(-c7cc(=O)c8ccccc8o7)cc6)nn5)CC4)nn3)cc2)oc2ccccc12`, the Survival is 100%.

On to `O=c1cc(-c2ccccc2)oc2cc(OCCOCCOCCn3cc(CN(CCOc4ccc5c(=O)cc(-c6ccccc6)oc5c4)Cc4ccccc4)nn3)ccc12`, for which the Survival was 51%.

In the case of `O=C1c2ccccc2C(=O)N1CCc1cn(CCOCCOc2ccc3c(=O)cc(-c4ccccc4)oc3c2)nn1`, the Survival is listed as 51%.

`O=C(/C=C/c1ccc(OCCCCc2cn(CCOCCOCCOc3ccc(-c4cc(=O)c5cc(F)ccc5o4)cc3)nn2)cc1)c1ccccc1O`: the Survival was found to be 56%.

Take `O=C(/C=C/c1ccc(OCCCCc2cn(CCOCCOCCOc3ccc(-c4oc5ccccc5c(=O)c4OCc4ccccc4)cc3)nn2)cc1)c1ccc(F)cc1O`: the Survival came out at 68%.

Turning to `COc1cccc(COc2c(-c3ccc(OCCOCCn4cc(-c5ccc(-c6cn(CCOCCOc7ccc(-c8oc9ccccc9c(=O)c8OCc8cccc(OC)c8)cc7)nn6)cc5)nn4)cc3)oc3ccccc3c2=O)c1`, the Survival was 88%.

As for `O=c1cc(-c2ccccc2)oc2cc(OCCCCc3cn(CCOCCOc4ccc(-c5cc(=O)c6cc(F)ccc6o5)cc4)nn3)ccc12`, the Survival came out at 52%.

On to `O=c1cc(-c2ccc(OCCCc3cn(CCOCCOc4ccc(-c5cc(=O)c6cc(F)ccc6o5)cc4)nn3)cc2)oc2ccc(F)cc12`, for which the Survival was 74%.

As for `COc1cccc(COc2c(-c3ccc(OCCCCc4cn(CCOCCOc5ccc(-c6oc7ccccc7c(=O)c6OCc6ccccc6)cc5)nn4)cc3)oc3ccccc3c2=O)c1`, the Survival amounted to 68%.

As for `O=c1cc(-c2ccccc2)oc2cc(OCCCc3cn(CCOc4cccc5c(=O)cc(-c6ccccc6)oc45)nn3)ccc12`, the Survival amounted to 56%.

Turning to `O=c1cc(-c2ccccc2)oc2cc(OCCOCCOCCn3cc(-c4cccc(-c5cn(CCOCCOCCOc6ccc7c(=O)cc(-c8ccccc8)oc7c6)nn5)c4)nn3)ccc12`, the Survival was 74%.

On to `O=c1cc(-c2ccc(OCCOCCOCCn3cc(CNc4ccccc4)nn3)cc2)oc2ccccc12`, for which the Survival is on record as 88%.

Consider `CCc1ccc(O)c(C(=O)/C=C/c2ccc(OCCCCc3cn(CCOCCOCCOc4ccc5c(=O)cc(-c6ccccc6)oc5c4)nn3)cc2)c1`, for which the Survival was determined as 79%.

As to `[N-]=[N+]=NCCOCCOCCOc1ccc(-c2oc3ccccc3c(=O)c2OCc2ccccc2)cc1`, the Survival was 74%.

Consider `Cc1ccc(O)c(C(=O)/C=C/c2ccc(OCCCCc3cn(CCOCCOc4ccc5c(=O)cc(-c6ccccc6)oc5c4)nn3)cc2)c1`, for which the Survival worked out at 73%.

With `C#CCN(C)CCN(C)CC#C`, the Survival worked out at 87%.

With `O=C1c2ccccc2C(=O)N1CCc1cn(CCOCCOc2ccc(-c3oc4ccccc4c(=O)c3OCc3ccccc3)cc2)nn1`, the Survival is given as 57%.

Take `COCOc1cc(OCc2ccccc2)c2c(=O)cc(-c3ccc(OCCCc4cn(CCOCCOc5ccc6c(=O)cc(-c7ccccc7)oc6c5)nn4)cc3)oc2c1`: the Survival worked out at 54%.

Take `Cc1ccc(C(=O)/C=C/c2ccc(OCCCCc3cn(CCOCCOCCOc4ccc5c(=O)cc(-c6ccccc6)oc5c4)nn3)cc2)c(O)c1`: the Survival is given as 72%.

As for `Cc1ccc2oc(-c3ccc(OCCOCCOCCn4cc(CN(Cc5ccccc5)Cc5cn(CCOCCOCCOc6ccc(-c7cc(=O)c8cc(C)ccc8o7)cc6)nn5)nn4)cc3)cc(=O)c2c1`, the Survival came to 52%.

In the case of `O=c1cc(-c2ccc(OCCOCCn3cc(CCCOc4ccc(-c5cc(=O)c6cc(F)ccc6o5)cc4)nn3)cc2)oc2ccccc12`, the Survival is on record as 93%.

Consider `O=c1c(OCc2ccccc2)c(-c2cccc(OCCOCCn3cc(-c4cccc(-c5cn(CCOCCOc6cccc(-c7oc8ccccc8c(=O)c7OCc7ccccc7)c6)nn5)c4)nn3)c2)oc2ccccc12`, for which the Survival is 89%.

For `O=c1[nH]c(-c2ccc(OCCCc3cn(CCOCCOc4ccc(-c5oc6ccccc6c(=O)c5OCc5ccccc5)cc4)nn3)cc2)nc2ccccc12`, the Survival was 64%.

Turning to `O=c1cc(-c2ccccc2)oc2cc(OCCOCCOCCn3cc(CN(Cc4ccccc4)Cc4cn(CCOCCOCCOc5ccc6c(=O)cc(-c7ccccc7)oc6c5)nn4)nn3)ccc12`, the Survival worked out at 74%.

Regarding `O=c1[nH]c(-c2ccc(OCCCc3cn(CCOCCOCCOc4ccc5c(=O)cc(-c6ccccc6)oc5c4)nn3)cc2)nc2ccccc12`, the Survival is listed as 60%.

As for `O=c1c(OCc2ccccc2)c(-c2ccc(OCCOCCn3cc(CN4CCN(Cc5cn(CCOCCOc6ccc(-c7oc8ccccc8c(=O)c7OCc7ccccc7)cc6)nn5)CC4)nn3)cc2)oc2ccccc12`, the Survival is 58%.
